Results reported in ChEMBL document CHEMBL2062427, “Synthesis, chemical reactivity as Michael acceptors, and biological potency of monocyclic cyanoenones, novel and highly potent anti-inflammatory and cytoprotective agents” (J Med Chem, 2012).
pIC50: −log10 of the molar value. Active and inactive are the calls of the source. No cut-off for these calls is given here.

Legend:
[1] = test system: RAW264.7; assay: Antiinflammatory activity in mouse RAW264.7 cells assessed as inhibition of IFNgamma-stimulated NO production pretreated for 2 hrs before IFNgamma challenge measured after 24 hrs by Griess reaction; format: functional, cell-based
Procedure, shortened: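 RAW 264.7 cells seeded at 30,000/well in triplicate; next day pre-treated 2 h with DMSO or 2-fold serial dilutions (0–200 nM or 0–10 µM), then IFN-γ 20 ng/mL for 24 h. Medium NO by Griess; viability by WST-1. IC50 from suppression of IFN-γ-induced NO normalized to viability; mean of three independent experiments, SD.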

[2] = target: NAD(P)H dehydrogenase [quinone] 1 (Mus musculus) (UniProt Q64669); assay: Induction of NQO1 activity in mouse Hepa-1c1c7 cells assessed as concentration require to double the specific enzyme activity after 48 hrs; format: cell-based
Procedure, shortened: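 Hepa1c1c7 cells, 10,000/well, grown 24 h, then exposed to serial dilutions for 48 h. Potency expressed as concentration doubling NQO1 specific enzyme activity (CD).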

[3] = test system: RAW264.7; assay: Ratio of CDDO IC50 to compound IC50 for antiinflammatory activity in mouse RAW264.7 cells assessed as inhibition of IFNgamma-stimulated NO production; format: functional
[4] = test system: BMDM; assay: Antiinflammatory activity in C57BL/6 mouse BMDM cells assessed as inhibition of LPS-stimulated […] production at 0.5 uM pretreated for 1 hr before LPS challenge after 8 to 24 hrs by immunoassay; format: functional, cell-based
Procedure, shortened: (§1)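 Macrophages given compound at 0.5 µM; LPS 100 ng/mL added 1 h after start of compound treatment, for 8 h or 24 h. Supernatants collected at 8 or 24 h and assayed for LDH release (% released, cell death), TNF-α or IL-1β (pg/mL). Averages of 2 independent experiments, SD.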

[5] = Induction of apoptosis in LPS-stimulated C57BL/6 mouse BMDM cells assessed as LDH release at 0.5 uM pretreated for 1 hr before LPS challenge after 8 hrs; format: cell-based; procedure, shortened: as §1
[6] = test system: BMDM; assay: Antiinflammatory activity in C57BL/6 mouse BMDM cells assessed as inhibition of LPS-stimulated TNFalpha production at 0.5 uM pretreated for 1 hr before LPS challenge after 8 to 24 hrs by immunoassay; format: functional, cell-based; procedure, shortened: as §1
[7] = Cytotoxicity against C57BL/6 mouse BMDM cells assessed as LDH release after 24 hrs; format: cell-based; settings: bone marrow-derived macrophages (BMDM cells)
Procedure, shortened: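 Macrophages exposed to compound without LPS for 24 h; culture supernatant assayed for % LDH released as cell-death measure. Averages of 2 independent experiments, SD.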

[8] = Induction of apoptosis in LPS-stimulated C57BL/6 mouse BMDM cells assessed as LDH release at 0.1 uM pretreated for 1 hr before LPS challenge after 8 hrs; format: cell-based
Procedure, shortened: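 Cells were compound-treated, and LPS (100 ng/mL) was added 1 h after the start of compound treatment for 8 h. Supernatant lactate dehydrogenase was measured as % LDH released, as a cell-death read-out. Comparison arms were no-LPS (compound 24 h) and untreated cells. Mean of 2 independent experiments, with standard deviation error bars.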

[9] = test system: BMDM; assay: Antiinflammatory activity in C57BL/6 mouse BMDM cells assessed as inhibition of LPS-stimulated TNFalpha production at 0.1 uM pretreated for 1 hr before LPS challenge after 8 to 24 hrs by immunoassay; format: functional, cell-based
Procedure, shortened: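 Macrophages pretreated with compound, then given LPS (100 ng/mL) 1 h after the start of compound exposure for 8 h or 24 h. Culture supernatants were collected at 8 h or 24 h and assayed for secreted TNF-α (pg/mL). Controls were untreated cells and cells given compound without LPS (24 h). Averages of 2 independent experiments; error is standard deviation.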

[10] = Induction of apoptosis in LPS-stimulated C57BL/6 mouse BMDM cells assessed as LDH release at 0.5 uM pretreated for 1 hr before LPS challenge after 24 hrs; format: cell-based; procedure, shortened: as §1

NAD(P)H dehydrogenase [quinone] 1 (Mus musculus), sequence (Q64669 whole entry): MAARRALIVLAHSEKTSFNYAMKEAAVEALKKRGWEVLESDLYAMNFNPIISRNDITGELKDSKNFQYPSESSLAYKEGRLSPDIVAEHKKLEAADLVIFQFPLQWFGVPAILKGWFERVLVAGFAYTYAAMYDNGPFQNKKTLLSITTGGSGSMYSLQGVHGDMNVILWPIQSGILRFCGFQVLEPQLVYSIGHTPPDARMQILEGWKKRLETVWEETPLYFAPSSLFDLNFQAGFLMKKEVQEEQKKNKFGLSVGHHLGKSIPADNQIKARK

| SMILES | pIC50 [1] | CD [2] [nM] | MNTC at 24 h [7] [nM] | further results |
| --- | --- | --- | --- | --- |
| C#CC1(C)C=C(C#N)C(=O)CC1 (stereo not drawn) | 6.82 | 100 |  |  |
| CC#CC1(C)C=CC(=O)C(C#N)=C1 (stereo not drawn) | 8.14 | 33 |  | Ratio IC50 [3]: 2 |
| NC(=O)Nc1sc(-c2ccc(F)cc2)cc1C(N)=O |  |  | 500 | Activity [4]: inactive; Activity [5]: Toxic; Activity [6]: Active |
| CC1(C)C=C(C#N)C(=O)C(C)(C)C1 | 5.72 | 1900 |  |  |
| C#CC1(C)C=CC(=O)C(C#N)=C1 (stereo not drawn) | 8.24 | 22 | 500 | Activity [4]: Active; Activity [5]: Toxic; Activity [6]: Active; Ratio IC50 [3]: 2 |
| COC(=O)C1(C)C=CC(=O)C(C#N)=C1 (stereo not drawn) | 7.24 | 320 |  |  |
| C#C[C@]12C=C(C#N)C(=O)C=C1[C@@]1(C)C=C(C#N)C(=O)C(C)(C)[C@@H]1CC2 (racemic) |  |  | 100 | Activity [8]: Not Active; Activity [9]: Active |
| CC1(C#N)C=CC(=O)C(C#N)=C1 (stereo not drawn) | 6.66 | 58 |  |  |
| CC1(C)CC[C@]2(C(=O)O)CC[C@]3(C)[C@H](C(=O)C=C4[C@@]5(C)C=C(C#N)C(=O)C(C)(C)[C@@H]5CC[C@]43C)[C@@H]2C1 [BARDOXOLONE] | 7.78 |  |  |  |
| CC1(C)C=CC(=O)C(C#N)=C1 | 6.52 | 150 |  |  |
| C=CC1(C)C=CC(=O)C(C#N)=C1 (stereo not drawn) | 6.77 | 150 |  |  |
| COC(=O)[C@]12CCC(C)(C)C[C@H]1[C@H]1C(=O)C=C3[C@@]4(C)C=C(C#N)C(=O)C(C)(C)[C@@H]4CC[C@@]3(C)[C@]1(C)CC2 [BARDOXOLONE METHYL] |  |  | 500 | Activity [10]: Not Active; Activity [6]: Active |
